Experimental data reported in ChEMBL document CHEMBL3414431, “Synthesis, biological evaluation and molecular docking of some substituted pyrazolines and isoxazolines as potential antimicrobial agents” (2015).
≈ marks a conversion by molar mass, not a printed value.

What was measured:
Candida albicans [1] = experiment: Antimicrobial activity against Candida albicans ATCC 12031 assessed as diameter of zone of inhibition at 2 mg/ml after 24 hrs by agar well diffusion method; format: functional; conditions: ATCC 12031, 24 h, read-out: DIZ
Procedure, shortened: (§1)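 Agar well diffusion. Fungi were grown on Sabouraud dextrose agar and bacteria on nutrient agar (peptone, beef extract, NaCl, agar), with the inoculum spread over the medium. Wells were bored and filled with test drug at 2.0 mg/ml in DMSO. Plates sat 1 h at room temperature for diffusion, then 37 °C for 24 h. Inhibition zone diameter (mm, including well) is reported as mean ± SEM.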

Aspergillus fumigatus [2] = experiment: Antimicrobial activity against Aspergillus fumigatus ATCC 1022 assessed as diameter of zone of inhibition at 2 mg/ml after 24 hrs by agar well diffusion method; format: functional; conditions: ATCC 1022, 24 h, read-out: DIZ; procedure, shortened: as §1
Aspergillus versicolor [3] = experiment: Antimicrobial activity against Aspergillus versicolor ATCC 10072 assessed as diameter of zone of inhibition at 2 mg/ml after 24 hrs by agar well diffusion method; format: functional; conditions: ATCC 10072, 24 h, read-out: DIZ; procedure, shortened: as §1
Aspergillus flavus [4] = experiment: Antimicrobial activity against Aspergillus flavus ATCC 9643 assessed as diameter of zone of inhibition at 2 mg/ml after 24 hrs by agar well diffusion method; format: functional; conditions: ATCC 9643, 24 h, read-out: DIZ; procedure, shortened: as §1
Staphylococcus aureus [5] = experiment: Antimicrobial activity against Staphylococcus aureus ATCC 25923 assessed as diameter of zone of inhibition at 2 mg/ml after 24 hrs by agar well diffusion method; format: functional; conditions: ATCC 25923, 24 h, read-out: DIZ; procedure, shortened: as §1
Escherichia coli = experiment: Antimicrobial activity against Escherichia coli ATCC 25922 assessed as diameter of zone of inhibition at 2 mg/ml after 24 hrs by agar well diffusion method; format: functional; conditions: ATCC 25922, 24 h, read-out: DIZ; procedure, shortened: as §1
Candida albicans [6] = experiment: Antimicrobial activity against Candida albicans ATCC 12031 after 48 hrs by two-fold serial dilution method; format: functional; conditions: ATCC 12031, 48 h
Procedure, shortened: (§2)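 Two-fold serial broth dilution of compounds, 100 down to 3.125 (six levels). Each was inoculated with fungal suspension at 10^6 CFU/mL in suitable broth and incubated at 37 °C for 48 h. Growth was judged by turbidity to assign the minimum inhibitory concentration.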

Aspergillus fumigatus [7] = experiment: Antimicrobial activity against Aspergillus fumigatus ATCC 1022 after 48 hrs by two-fold serial dilution method; format: functional; conditions: ATCC 1022, 48 h; procedure, shortened: as §2
Aspergillus versicolor [8] = experiment: Antimicrobial activity against Aspergillus versicolor ATCC 10072 after 48 hrs by two-fold serial dilution method; format: functional; conditions: ATCC 10072, 48 h; procedure, shortened: as §2
Aspergillus flavus [9] = experiment: Antimicrobial activity against Aspergillus flavus ATCC 9643 after 48 hrs by two-fold serial dilution method; format: functional; conditions: ATCC 9643, 48 h; procedure, shortened: as §2
Staphylococcus aureus [10] = experiment: microbe, parasite or virus in culture; conditions: ATCC 25923, 24 h, read-out: DIZ
Candida albicans [11] = experiment: Antimicrobial activity against Candida albicans ATCC 12031 assessed as diameter of zone of inhibition at 20 microg/disc after 24 hrs by agar well diffusion method; format: functional; conditions: ATCC 12031, 24 h, read-out: DIZ
Procedure, shortened: (§3)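 Fungal inoculum spread on Sabouraud dextrose agar. 6 mm wells bored and filled with test drug at 2.0 mg/ml in DMSO (stock-as-added). Plates held 1 h at room temperature for diffusion, then incubated at 37 °C for 24 h. Inhibition zone diameter measured in mm, including well diameter. Reported as mean ± SEM.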

Aspergillus fumigatus [12] = experiment: Antimicrobial activity against Aspergillus fumigatus ATCC 1022 assessed as diameter of zone of inhibition at 20 microg/disc after 24 hrs by agar well diffusion method; format: functional; conditions: ATCC 1022, 24 h, read-out: DIZ; procedure, shortened: as §3
Aspergillus versicolor [13] = experiment: Antimicrobial activity against Aspergillus versicolor ATCC 10072 assessed as diameter of zone of inhibition at 20 microg/disc after 24 hrs by agar well diffusion method; format: functional; conditions: ATCC 10072, 24 h, read-out: DIZ; procedure, shortened: as §3
Aspergillus flavus [14] = experiment: Antimicrobial activity against Aspergillus flavus ATCC 9643 assessed as diameter of zone of inhibition at 20 microg/disc after 24 hrs by agar well diffusion method; format: functional; conditions: ATCC 9643, 24 h, read-out: DIZ; procedure, shortened: as §3

SMILES	zone of inhibition at 2000 µg/mL (Candida albicans [1]) [mm]	zone of inhibition at 2000 µg/mL (Aspergillus fumigatus [2]) [mm]	zone of inhibition at 2000 µg/mL (Aspergillus versicolor [3]) [mm]	zone of inhibition at 2000 µg/mL (Aspergillus flavus [4]) [mm]	zone of inhibition at 2000 µg/mL (Staphylococcus aureus [5]) [mm]	zone of inhibition at 2000 µg/mL (Escherichia coli) [mm]	MIC (Candida albicans [6]) [µg/mL]	MIC (Aspergillus fumigatus [7]) [µg/mL]	MIC (Aspergillus versicolor [8]) [µg/mL]	MIC (Aspergillus flavus [9]) [µg/mL]	zone of inhibition at 25 µg/disc (Staphylococcus aureus [10]) [mm]	zone of inhibition at 20 µg/disc (Candida albicans [11]) [mm]	zone of inhibition at 20 µg/disc (Aspergillus fumigatus [12]) [mm]	zone of inhibition at 20 µg/disc (Aspergillus versicolor [13]) [mm]	zone of inhibition at 20 µg/disc (Aspergillus flavus [14]) [mm]
COc1ccc(C2CC(c3c(O)cc(C)c(Cl)c3C)=NN2)cc1 (centres undefined)	18	18	13	12	11	8	50 (≈ 151 µM)	25 (≈ 75.6 µM)	25 (≈ 75.6 µM)	6.25 (≈ 18.9 µM)					
Cc1cc(O)c(C2=NNC(c3cccc(O)c3)C2)c(C)c1Cl (centres undefined)	23	20	21	21	11	9	12.5 (≈ 39.5 µM)	12.5 (≈ 39.5 µM)	6.25 (≈ 19.7 µM)	3.12 (≈ 9.86 µM)					
Cc1cc(O)c(C2=NNC(c3ccc(N(C)C)cc3)C2)c(C)c1Cl (centres undefined)	18	18	13	13	12	8	12.5 (≈ 36.4 µM)	12.5 (≈ 36.4 µM)	12.5 (≈ 36.4 µM)	6.25 (≈ 18.2 µM)					
COc1ccc(C2CC(c3c(O)cc(C)c(Cl)c3C)=NN2)cc1OC (centres undefined)	20	21	16	17	11	8	12.5 (≈ 34.6 µM)	12.5 (≈ 34.6 µM)	12.5 (≈ 34.6 µM)	25 (≈ 69.3 µM)					
COc1cc(C2CC(c3c(O)cc(C)c(Cl)c3C)=NN2)cc(OC)c1OC (centres undefined)	20	21	16	15	10	9	12.5 (≈ 32 µM)	12.5 (≈ 32 µM)	12.5 (≈ 32 µM)	12.5 (≈ 32 µM)					
Cc1cc(O)c(C2=NOC(c3ccccc3)C2)c(C)c1Cl (centres undefined)	22	21	17	15	11	8	25 (≈ 82.8 µM)	12.5 (≈ 41.4 µM)	25 (≈ 82.8 µM)	6.25 (≈ 20.7 µM)					
COc1ccc(C2CC(c3c(O)cc(C)c(Cl)c3C)=NO2)cc1 (centres undefined)	22	16	15	16	11	8	12.5 (≈ 37.7 µM)	25 (≈ 75.3 µM)	25 (≈ 75.3 µM)	6.25 (≈ 18.8 µM)					
Cc1cc(O)c(C2=NOC(c3ccc(Cl)cc3)C2)c(C)c1Cl (centres undefined)	22	20	21	20	12	7	12.5 (≈ 37.2 µM)	6.25 (≈ 18.6 µM)	12.5 (≈ 37.2 µM)	12.5 (≈ 37.2 µM)					
Cc1cc(O)c(C2=NOC(c3ccccc3Cl)C2)c(C)c1Cl (centres undefined)	23	21	20	20	11	8	12.5 (≈ 37.2 µM)	6.25 (≈ 18.6 µM)	12.5 (≈ 37.2 µM)	12.5 (≈ 37.2 µM)					
COc1ccc(C2CC(c3c(O)cc(C)c(Cl)c3C)=NO2)cc1OC (centres undefined)	21	15	14	15	10	9	12.5 (≈ 34.5 µM)	6.25 (≈ 17.3 µM)	12.5 (≈ 34.5 µM)	12.5 (≈ 34.5 µM)					
COc1cc(C)c(Cl)c(C)c1C(=O)C1=NNCC1c1ccccc1 (centres undefined)	19	20	19	21	10	8	25 (≈ 72.9 µM)	6.25 (≈ 18.2 µM)	12.5 (≈ 36.5 µM)	6.25 (≈ 18.2 µM)					
COc1ccccc1C1CNN=C1C(=O)c1c(OC)cc(C)c(Cl)c1C (centres undefined)	21	18	20	19	9	8	12.5 (≈ 33.5 µM)	12.5 (≈ 33.5 µM)	12.5 (≈ 33.5 µM)	6.25 (≈ 16.8 µM)					
COc1cc(C)c(Cl)c(C)c1C(=O)C1=NNCC1c1ccccc1[N+](=O)[O-] (centres undefined)	20	20	19	19	10	9	25 (≈ 64.5 µM)	12.5 (≈ 32.2 µM)	12.5 (≈ 32.2 µM)	12.5 (≈ 32.2 µM)					
O=C(O)c1cn(C2CC2)c2cc(N3CCNCC3)c(F)cc2c1=O [CIPROFLOXACIN]											24				
OC(Cn1cncn1)(Cn1cncn1)c1ccc(F)cc1F [FLUCONAZOLE]							12.5 (≈ 40.8 µM)	12.5 (≈ 40.8 µM)	3.12 (≈ 10.2 µM)	12.5 (≈ 40.8 µM)		21	22	21	21
